From ChEMBL document CHEMBL4425110, “ICI 56,780 Optimization: Structure-Activity Relationship Studies of 7-(2-Phenoxyethoxy)-4(1H)-quinolones with Antimalarial Activity” (J Med Chem, 2016)

How the values were obtained:
[1] = test system: J774; assay: Cytotoxicity against mouse J774 cells; format: cell-based
[2] = test system: Plasmodium falciparum; assay: Resistance index, ratio of EC50 for Plasmodium falciparum TM90-C2B to EC50 for Plasmodium falciparum W2; format: functional
[3] = test system: Plasmodium falciparum; assay: Antimalarial activity against Plasmodium falciparum TM90-C2B; format: functional, organism-based
[4] = test system: Plasmodium falciparum; assay: Antimalarial activity against Plasmodium falciparum W2; format: functional, organism-based
[5] = Liver blood index, ratio of EC50 for Plasmodium falciparum TM90-C2B to EC50 for Plasmodium berghei; format: functional
How it was run: (§1)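 Liver-stage EC50 measured in vitro against P. berghei. Liver blood index is the blood-stage EC50 divided by the P. berghei EC50, using either W2 or TM90-C2B as the blood-stage strain.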

[6] = Liver blood index, ratio of EC50 for Plasmodium falciparum W2 to EC50 for Plasmodium berghei; format: functional; how it was run: as §1
[7] = test system: Plasmodium berghei; assay: Antimalarial activity against Plasmodium berghei; format: functional, organism-based
How it was run: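 In vitro liver-stage (exoerythrocytic) assay against P. berghei; the value is the EC50 (nM).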

| Compound | EC50 [1] [nM] | Ratio EC50 [2] | EC50 [3] [nM] | EC50 [4] [nM] | Ratio EC50 [5] | Ratio EC50 [6] | EC50 [7] [nM] |
| --- | --- | --- | --- | --- | --- | --- | --- |
| COC(=O)c1c[nH]c2ccc(C(C)C)cc2c1=O | > 20000 | >28.8 | > 10200 | 354 | – | – | – |
| CCCCc1cc2c(=O)c(C(C)=O)c[nH]c2cc1OCCOc1ccccc1 | – | 39.1 | 378 | 9.67 | – | – | – |
| CCCCc1cc2c(=O)c(C(=O)OCC)c[nH]c2cc1OCCOc1ccccc1 | > 20000 | 699 | 100 | 0.143 | 14300 | 19.6 | 0.007 |
| CCCCc1cc2c(=O)c(I)c[nH]c2cc1OCCOc1ccccc1 | > 10000 | 4.91 | 6.04 | 1.23 | 2.37 | 0.482 | 2.55 |
| CCCCCc1cc2c(=O)c(C(=O)OC)c[nH]c2cc1OCCOc1ccccc1 | > 20000 | 375 | 68.7 | 0.183 | – | – | < 0.56 |
| O=c1cc[nH]c2cc(OCCOc3ccccc3)ccc12 | > 20000 | 1.29 | 7680 | 5960 | – | – | > 354 |
| COC(=O)c1c[nH]c2ccc(-c3ccccc3)cc2c1=O | > 20000 | 3.44 | 7180 | 2090 | – | – | > 179 |
| COC(=O)c1c[nH]c2cc(OCCOc3ccccc3)ccc2c1=O | > 20000 | 26.3 | 73.6 | 2.8 | 257 | 9.79 | 0.286 |
| COC(=O)c1c[nH]c2ccccc2c1=O | > 20000 | 33 | 6590 | 200 | 1810 | 54.8 | 3.65 |
| COC(=O)c1c[nH]c2ccc(Oc3ccccc3)cc2c1=O | > 20000 | 18.5 | 7060 | 381 | – | – | – |
| COC(=O)c1c[nH]c2cc(F)ccc2c1=O | > 20000 | 15.1 | 395 | 26.2 | – | – | > 100 |
| CCCCc1cc2c(=O)c(C(=O)NC(C)C)c[nH]c2cc1OCCOc1ccccc1 | > 20000 | 1.54 | 5140 | 3340 | – | – | – |
| COC(=O)c1c[nH]c2ccc(OC)cc2c1=O | 6180 | >22.2 | > 10700 | 482 | – | 6.05 | 79.6 |
| COC(=O)c1c[nH]c2cc(OCc3ccccc3)ccc2c1=O | 18900 | 4.42 | 8080 | 1830 | – | – | – |
| COC(=O)c1c[nH]c2cc(-c3ccccc3)ccc2c1=O | > 20000 | 4.41 | 11300 | 2560 | – | – | – |
| CCCc1cc2c(=O)c(C(=O)OC)c[nH]c2cc1OCCOc1ccccc1 | > 20000 | 270 | 42.4 | 0.157 | – | – | < 0.06 |
| COC(=O)c1c[nH]c2ccc(Oc3ccc(F)cc3)cc2c1=O | > 20000 | 48.8 | 5710 | 117 | – | – | – |
| CCCCc1ccc2[nH]ccc(=O)c2c1 | > 20000 | >35.2 | > 12400 | 352 | – | 0.89 | 395 |
| CCCCc1cc2c(=O)c(C(=O)NCC)c[nH]c2cc1OCCOc1ccccc1 | > 20000 | >29.7 | > 6120 | 206 | – | – | – |
| CCOc1ccc2[nH]cc(C(=O)OC)c(=O)c2c1 | > 20000 | >34.6 | > 10100 | 292 | – | – | – |
| COC(=O)c1c[nH]c2cc(Cl)ccc2c1=O | > 20000 | 2.46 | 5800 | 2360 | – | – | – |
| CCc1ccc2[nH]cc(C(=O)OC)c(=O)c2c1 | > 20000 | >74.5 | > 10800 | 145 | – | – | – |
